Source: ChEMBL document CHEMBL1143976, “Synthesis of fluorine substituted pyrazolopyrimidines as potential leads for the development of PET-imaging agents for the GABAA receptors” (Bioorg Med Chem, 2008)
pIC50: −log10 of the molar value.

Columns and labels:
[1] = Displacement of [3H]flunitrazepam from GABAA receptor in Sprague-Dawley rat cerebellar membrane; parameters: species or system Cerebellum
Outline: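 Cerebella from adult female Sprague–Dawley rats (8–10 weeks) homogenised in ice-cold 50 mM Tris-HCl pH 7.4; 20,000g membrane pellet washed repeatedly. Incubated with N-methyl-[3H]flunitrazepam (~0.3 nM final) at 21 °C for 60 min; nonspecific binding defined with zolpidem. Filtered onto PEI-presoaked GF/B, scintillation counted. IC50 by nonlinear regression from 10–12 concentrations in triplicate; ≥3 independent experiments, mean ± SD.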

[2] = Distribution coefficient, log D by C-18 reversed phase method; type: physicochemical; settings: octanol/water; read-out: Log D
Outline: (§1)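 HPLC logD per European guideline; line 4 on Multisorb RP18-7 C-18 column, line 5 on Supelcosil ABZ+Plus alkyl amide column (both 250 × 4 mm). Solvent A 5% acetonitrile/20 mM ammonium acetate held 0–5 min, then solvent B 80% acetonitrile/20 mM ammonium acetate to 40, 50 or 65 min; 1 mL/min; UV detection. SD reported.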

[3] = Distribution coefficient, log D by alkyl amide reversed phase method; type: physicochemical; settings: octanol/water; read-out: Log D; outline: as §1

Compound	pIC50 [1]	chromatographic logD [2]	chromatographic logD [3]
CC(=O)N(C)c1cccc(-c2ccnc3c(C(=O)c4ccc(F)cc4)cnn23)c1	7.27	2.34	2.38
CCC(=O)N(CCCF)c1cccc(-c2ccnc3c(C(=O)c4cccs4)cnn23)c1	8.28		
CC(C)C(=O)N(CCCF)c1cccc(-c2ccnc3c(C(=O)c4cccs4)cnn23)c1	7.42	2.55	2.68
CC(=O)N(CCCCF)c1cccc(-c2ccnc3c(C(=O)c4cccs4)cnn23)c1	8.22	2.48	
CC(=O)N(C)c1cccc(-c2ccnc3c(C(=O)c4cccs4)cnn23)c1 [INDIPLON]	8.48	2.26	2.23
CN(CCF)c1cccc(-c2ccnc3c(C(=O)c4cccs4)cnn23)c1	7.75	2.66	2.69
CC(=O)N(CCCF)c1cccc(-c2ccnc3c(C(=O)c4cccs4)cnn23)c1	8.56	2.35	2.38
CN(C(=O)c1ccc([N+](=O)[O-])cc1)c1cccc(-c2ccnc3c(C(=O)c4cccs4)cnn23)c1	7.80	2.51	2.64
CN(C(=O)c1ccc(F)cc1)c1cccc(-c2ccnc3c(C(=O)c4cccs4)cnn23)c1	7.85	2.64	2.63
CC(=O)N(CCF)c1cccc(-c2ccnc3c(C(=O)c4cccs4)cnn23)c1	8.24	2.62	
